Experimental data from article PMC10329961 (Advances in Therapy, 2023).
Counter-ions that a name gives are not always drawn.

Columns and labels:
healthy adult men = assay: Adverse events; type: in vivo, human; conditions: 8-day twice-daily instillation
Method in brief: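 Healthy adult men, 3 × 3 crossover: three 8-day phases separated by drug-free intervals of at least 5 days. One drop of test eye drop was given in both eyes twice daily (09:00, 21:00), with morning dose only on day 8. Subjects were inpatients from day −1 to day 9. AEs and ADRs were tallied as number and percentage of subjects.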

[1] = tested on: corneal endothelial cells; type: in vivo, human; conditions: after instillation, days 1 and 8; none developed grade 3
healthy volunteers = conditions: cited from earlier work; for pupil diameter after single instillation: healthy subjects, ref 37 (Lee et al.)
[2] = tested on: palpebral and bulbar conjunctivae; assay: Palpebral and bulbar conjunctival hyperemia grading by slit lamp microscope; type: in vivo, human; conditions: day 1, score – = 0, + = 1, 2+ = 2, 3+ = 3; for palpebral conjunctival hyperemia mean ± SD grade score: administration phase 1
Method in brief: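 Conjunctival hyperemia was graded: – no or physiologic findings; + several vasodilatations; 2+ multiple or limbal vasodilatation; 3+ whole conjunctiva. Change from baseline per phase was averaged over both eyes and analysed by marginal model, n = 17–18.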

[3] = tested on: healthy adults and patients with glaucoma; conditions: cited from earlier work

Row | SMILES | subjects with ADRs (healthy adult men) [%] | subjects with AEs (healthy adult men) [%] | subjects with conjunctival hyperemia as ADR (healthy adult men) [%] | subjects with conjunctival hyperemia as AE (healthy adult men) [%] | morphologic changes in corneal endothelial cells (grade) [1] | pupil diameter after single instillation (healthy volunteers) | effect on pupil (healthy volunteers; healthy volunteers) | palpebral conjunctival hyperemia mean ± SD grade score ([2]; 15 min post-instillation) | palpebral conjunctival hyperemia mean ± SD grade score ([2]; 1 h post-instillation) | bulbar conjunctival hyperemia mean ± SD grade score ([2]; 1 h post-instillation) | time of peak of transient conjunctival hyperemia after instillation [3] [min]
1 | Brc1c(NC2=NCCN2)ccc2nccnc12 [brimonidine, brimonidine tartrate] | 58.8 | 70.6 | 47.1 | 58.8 | No morphologic changes | significantly decreased | moderate miotic effect | – | – | – | –
2 | C[C@H]1CNCCCN1S(=O)(=O)c1cccc2cncc(F)c12 [ripasudil, ripasudil hydrochloride hydrate] | 100.0 | 100.0 | 100.0 | 100.0 | grade 1 or 2 | no change in pupil diameter | – | 1.4 ± 0.6 | 0.9 ± 0.7 | 0.9 ± 0.5 | 5 to 15
